Experimental data published in article PMC2787731 (Biochimica et biophysica acta, 2009).
Where “and” joins values, the source holds several entries; their conditions need not be identical. Identical values can stand only once. Entries after “also recorded” stand apart in the source; their conditions may differ. Like-named read-outs stand apart in the source and are kept apart here. Blank lines part the entries; values can stand above or below the molecule they belong to.

Experiments:
recombinant CES1 [1] = target: T1, recombinant CES1 (Homo sapiens, UniProt P23141); assay: Inhibition of carboxylesterase activity of recombinant human CES1; type: biochemical; conditions: for Inhibition of carboxylesterase activity of CES1 / Effect on carboxylesterase activity of recombinant CES1 (in words) / Mode of inhibition of recombinant CES1: pNPV; for Inhibition of carboxylesterase activity of CES1: concentration not given; for Mode of inhibition of recombinant CES1: curve fit of fractional inhibition, Dixon plots
T1 sequence (P23141 18-567): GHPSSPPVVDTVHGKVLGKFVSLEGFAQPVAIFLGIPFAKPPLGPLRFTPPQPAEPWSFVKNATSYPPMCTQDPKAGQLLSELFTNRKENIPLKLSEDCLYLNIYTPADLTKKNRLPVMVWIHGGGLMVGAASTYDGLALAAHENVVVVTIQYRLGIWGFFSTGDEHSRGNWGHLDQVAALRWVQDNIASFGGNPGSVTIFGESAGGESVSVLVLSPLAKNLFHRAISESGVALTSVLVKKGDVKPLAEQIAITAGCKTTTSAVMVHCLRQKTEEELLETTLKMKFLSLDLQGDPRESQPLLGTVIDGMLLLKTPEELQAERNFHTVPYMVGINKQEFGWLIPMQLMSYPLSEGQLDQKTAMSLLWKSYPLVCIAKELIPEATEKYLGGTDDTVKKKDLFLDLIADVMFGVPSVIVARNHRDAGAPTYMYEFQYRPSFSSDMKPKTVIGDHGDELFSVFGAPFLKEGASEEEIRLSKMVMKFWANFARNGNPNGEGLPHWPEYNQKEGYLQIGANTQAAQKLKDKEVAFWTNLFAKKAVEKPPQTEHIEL

[2] = target: T2, carboxylesterase activity of THP1 cell lysates (Homo sapiens, UniProt P23141); assay: Inhibition of carboxylesterase activity of THP1 cell lysates; type: biochemical
T2 sequence (P23141 18-567): T1 sequence (P23141 18-567)

[3] = test system: THP1 macrophage foam cells; type: cell-based, human; conditions: 10 μM; for Change in intracellular cholesteryl esters vs vehicle control: BSA only acceptor
[4] = cited from earlier work
recombinant CES1 [5] = target: T1, recombinant CES1; assay: Activity-based probe; type: biochemical
Method in brief: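 Recombinant human CES1 was expressed in baculovirus-infected Spodoptera frugiperda cells and purified. The enzyme was preincubated with test compound for 30 min and then treated with the activity-based probe fluorophosphonate-biotin. IC50 was estimated from probe labelling.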

recombinant CES2 = target: T3, recombinant CES2 (Homo sapiens, UniProt O00748); assay: Inhibition of recombinant CES2 activity; type: biochemical
T3 sequence (O00748 27-559): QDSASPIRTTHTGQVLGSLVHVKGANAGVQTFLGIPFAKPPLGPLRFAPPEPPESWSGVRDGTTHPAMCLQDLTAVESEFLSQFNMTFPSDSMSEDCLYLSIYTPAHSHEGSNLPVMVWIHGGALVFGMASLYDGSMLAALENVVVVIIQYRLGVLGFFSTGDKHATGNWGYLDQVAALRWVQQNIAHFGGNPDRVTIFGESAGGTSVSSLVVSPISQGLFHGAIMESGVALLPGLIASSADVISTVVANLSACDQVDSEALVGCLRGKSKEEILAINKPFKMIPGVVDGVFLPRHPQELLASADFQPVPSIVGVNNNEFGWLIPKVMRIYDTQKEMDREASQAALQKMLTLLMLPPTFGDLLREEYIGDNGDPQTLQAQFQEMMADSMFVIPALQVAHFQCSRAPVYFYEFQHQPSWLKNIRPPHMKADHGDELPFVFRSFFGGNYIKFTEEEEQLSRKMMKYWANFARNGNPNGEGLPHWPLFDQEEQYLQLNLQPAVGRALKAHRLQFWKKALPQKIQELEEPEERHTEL

recombinant CES1 [6] = target: T1, recombinant CES1; type: biochemical; conditions: read-out: Inhibition of CES1 hydrolytic activity toward trans-permethrin, 20 μM AA; trans-permethrin 50 μM; 2% (w/v) fatty acid-free bovine serum albumin added
[7] = target: T4, rat CES1 ortholog (Hydrolase A) (Rattus norvegicus, UniProt P16303); assay: Inhibition of rat CES1 ortholog; type: biochemical
T4 sequence (P16303 19-565): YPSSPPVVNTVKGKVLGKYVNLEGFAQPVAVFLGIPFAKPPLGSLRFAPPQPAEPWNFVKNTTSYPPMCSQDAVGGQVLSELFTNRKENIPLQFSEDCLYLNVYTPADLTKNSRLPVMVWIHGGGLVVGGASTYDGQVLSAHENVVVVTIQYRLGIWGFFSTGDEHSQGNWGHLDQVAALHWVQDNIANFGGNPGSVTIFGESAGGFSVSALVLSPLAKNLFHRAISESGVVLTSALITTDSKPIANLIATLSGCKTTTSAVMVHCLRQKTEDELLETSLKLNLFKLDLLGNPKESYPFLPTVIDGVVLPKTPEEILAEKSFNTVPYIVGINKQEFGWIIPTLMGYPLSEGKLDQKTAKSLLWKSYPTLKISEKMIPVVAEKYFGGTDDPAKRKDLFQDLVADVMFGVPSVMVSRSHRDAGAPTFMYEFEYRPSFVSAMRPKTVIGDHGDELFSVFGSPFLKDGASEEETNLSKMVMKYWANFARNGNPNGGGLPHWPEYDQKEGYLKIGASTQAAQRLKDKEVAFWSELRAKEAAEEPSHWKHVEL

[8] = test system: intracellular carboxylesterase activity of THP1 cells; assay: Intracellular carboxylesterase activity in intact THP1 monocytes; type: cell-based, human; conditions: 10 μM, 80 min, pNPV
[9] = read-out: CES1 IC50, recombinant CES1, pNPV 500 μM, 15 min preincubation at 37°C
[10] = CES1 IC50, recombinant CES1, pNPV 500 μM, 15 min preincubation at 37°C
[11] = Cell lysate IC50, THP1 cell lysate, pNPV 500 μM, 15 min preincubation at 37°C

SMILES: CC(C)CCC[C@@H](C)[C@H]1CC[C@H]2[C@@H]3C(=O)C=C4C[C@@H](O)CC[C@]4(C)[C@H]3CC[C@]12C [7-ketocholesterol]
Inhibition of carboxylesterase activity of CES1 (recombinant CES1 [1]): < 15%
Inhibitory effect on carboxylesterase activity of THP1 cell lysates (in words) ([2]; pNPV): little inhibitory activity; also recorded: minimal inhibitory effect

SMILES: CCCCC/C=C\CC1OC1C/C=C\C/C=C\CCCC(=O)O (stereo not drawn) [11,12-EET, 11,12-Epoxy-5Z,8Z,14Z-eicosatrienoic acid]
IC50 (recombinant CES1 [1]; [9]): 27 ± 1 µM

SMILES: CCCCCC1OC1C/C=C\C/C=C\C/C=C\CCCC(=O)O (stereo not drawn) [14,15-EET]
IC50 (recombinant CES1 [1]; [9]): 38 ± 1 µM

SMILES: CCCCC/C=C/C=C1/C(=O)C=C[C@@H]1C/C=C\CCCC(=O)O [15-deoxy-Δ^12,14-Prostaglandin J2]
IC50 (recombinant CES1 [1]; [9]): 13 ± 3 µM

SMILES: CC(C)CC[C@@H](O)[C@@H](C)[C@H]1CC[C@H]2[C@@H]3CC=C4C[C@@H](O)CC[C@]4(C)[C@H]3CC[C@]12C [22(R)-HC, 22(R)-hydroxycholesterol]
Change in free cholesterol levels vs vehicle control ([3]; 12 h): No change
Change in intracellular cholesteryl esters vs vehicle control ([3]; 12 h): significant reduction
Effect on carboxylesterase activity of recombinant CES1 (in words) (recombinant CES1 [1]): minimal activity
Inhibition of carboxylesterase activity of THP1 cell lysate ([2]; 50 μM oxysterol, pNPV): ~ 30%
Inhibitory effect on carboxylesterase activity of THP1 cell lysates (in words) ([2]; pNPV): little inhibitory activity

SMILES: CC(C)[C@@H](O)CC[C@@H](C)[C@H]1CC[C@H]2[C@@H]3CC=C4C[C@@H](O)CC[C@]4(C)[C@H]3CC[C@]12C [24(S)-HC, 24(S)-hydroxycholesterol]
Inhibitory effect on carboxylesterase activity of THP1 cell lysates (in words) ([2]; pNPV): minimal inhibitory effect
Inhibitory effect on carboxylesterase activity of THP1 cell lysates (in words) ([2]; pNPV, listed as 24(S)-hydroxycholesterol): little inhibitory activity

SMILES: C[C@H](CCCC(C)(C)O)[C@H]1CC[C@H]2[C@@H]3CC=C4C[C@@H](O)CC[C@]4(C)[C@H]3CC[C@]12C [25-HC, 25-hydroxycholesterol]
Inhibition of carboxylesterase activity of CES1 (recombinant CES1 [1]): < 15%
Inhibitory effect on carboxylesterase activity of THP1 cell lysates (in words) ([2]; pNPV): minimal inhibitory effect
Inhibitory effect on carboxylesterase activity of THP1 cell lysates (in words) ([2]; pNPV, listed as 25-hydroxycholesterol): little inhibitory activity

SMILES: C[C@@H](CO)CCC[C@@H](C)[C@H]1CC[C@H]2[C@@H]3CC=C4C[C@@H](O)CC[C@]4(C)[C@H]3CC[C@]12C [27-HC, 27-hydroxycholesterol]
Predicted solubility limit in aqueous solution [4]: 0.52 µM
Change in intracellular cholesteryl esters vs vehicle control ([3]; 12 and 24 h): no significant changes
Change in free cholesterol levels vs vehicle control ([3]; 12 h): significantly reduced
IC50 (recombinant CES1 [5]): 0.04 ± 0.02 µM
IC50 (recombinant CES2): > 5 µM
IC50 (recombinant CES1 [1]): 0.05 ± 0.02 µM
Ki (recombinant CES1 [1]; Kiapp, recombinant CES1, ester substrate 4-MUBA, data not shown): 0.0104 ± 0.0013 µM
Ki (recombinant CES1 [1]; Kiapp, recombinant CES1, substrate pNPV, 15 min preincubation with enzyme): 0.01 µM and 0.0101 µM
Mode of inhibition of recombinant CES1 (recombinant CES1 [1]): partial non-competitive inhibitor
inhibition at 0.5 µM (recombinant CES1 [1]; read-out: Maximum inhibition of CES1 activity): ~67%
Inhibition of carboxylesterase activity of THP1 cell lysate ([2]; 50 μM oxysterol, pNPV): ~ 78%
IC50 ([2]; IC50, carboxylesterase activity of THP1 whole-cell lysates, THP1 whole-cell lysates, pNPV): 0.033 µM

SMILES: CCCCC/C=C\C/C=C\C/C=C\C/C=C\CCCC(=O)O [AA, 5Z,8Z,11Z,14Z-Eicosatetraenoic acid]
inhibition at 20 µM (recombinant CES1 [6]): 14%
IC50 (recombinant CES2): > 100 µM
IC50 [7]: 50 µM
IC50 toward rat CES1 relative to the human enzyme ([7]; rat vs human CES1): 25 fold
Ki (recombinant CES1 [1]): 1.7 µM
IC50 (recombinant CES1 [1]; [10]): 2 ± 1 µM
Mode of inhibition of recombinant CES1 (recombinant CES1 [1]): noncompetitive inhibition model
Inhibition of carboxylesterase activity of THP1 cell lysate ([2]; 100 μM fatty acid, pNPV): ~ 90%
IC50 [2, 11]: 4 ± 1 µM

SMILES: C[C@H](CC[C@@H]1OC1(C)C)[C@H]1CC[C@H]2[C@@H]3CC=C4C[C@@H](O)CC[C@]4(C)[C@H]3CC[C@]12C [epoxycholesterol, 24(S),25-epoxycholesterol]
Change in free cholesterol levels vs vehicle control ([3]; 12 and 24 h): reduced
Change in intracellular cholesteryl esters vs vehicle control ([3]; 12 and 24 h): no significant changes
Inhibition of carboxylesterase activity of THP1 cell lysate ([2]; 50 μM oxysterol, pNPV): ~ 70%
IC50 [2, 11]: 8.1 µM

SMILES: CCOP(=O)(OCC)Oc1ccc([N+](=O)[O-])cc1 [paraoxon]
Inhibition of intracellular carboxylesterase activity [8]: 87%

The next lines start with results.

IC50 (recombinant CES1 [1]; [10]): > 100 µM
SMILES: CCCCC[C@H](O)/C=C/[C@H]1[C@H](O)CC(=O)[C@@H]1C/C=C\CCCC(=O)O [Prostaglandin E2]

IC50 (recombinant CES1 [1]; [10]): > 100 µM
SMILES: CCCCC[C@H](O)/C=C/[C@@H]1[C@@H](C/C=C\CCCC(=O)O)[C@@H](O)C[C@H]1O [Prostaglandin F2α]

IC50 (recombinant CES1 [1]; read-out: IC50, CES1 enzyme activity, data not shown): ~7000 µM
SMILES: C[C@H](CCC(=O)O)[C@H]1CC[C@H]2[C@@H]3[C@H](O)C[C@@H]4C[C@H](O)CC[C@]4(C)[C@H]3C[C@H](O)[C@]12C [cholate]

Effect on carboxylesterase activity of recombinant CES1 (in words) (recombinant CES1 [1]): almost no effect
SMILES: CC(C)CCC[C@@H](C)[C@H]1CC[C@H]2[C@@H]3CC=C4C[C@@H](O)CC[C@]4(C)[C@H]3CC[C@]12C [cholesterol]
Inhibitory effect on carboxylesterase activity of THP1 cell lysates (in words) ([2]; pNPV): little inhibitory activity; also recorded: no inhibitory effect

IC50 (recombinant CES1 [1]; [10]): 9 ± 6 µM
IC50 [2, 11]: 20 ± 3 µM
SMILES: CCCCC/C=C\C/C=C\CCCCCCCC(=O)O [linoleic acid, 9Z,12Z-Octadecadienoic acid]

IC50 (recombinant CES1 [1]; [10]): 9 ± 3 µM
IC50 [2, 11]: 28 ± 4 µM
SMILES: CCCCCCCCCCCCCC(=O)O [myristic acid, Tetradecanoic acid]

IC50 (recombinant CES1 [1]; [10]): 12 ± 2 µM
IC50 [2, 11]: 23 ± 6 µM
SMILES: CCCC/C=C\CCCCCCCC(=O)O [myristoleic acid, 9Z-Tetradecenoic acid]

IC50 (recombinant CES1 [1]; [10]): 7 ± 3 µM
IC50 [2, 11]: 11 ± 4 µM
SMILES: CCCCCCCC/C=C\CCCCCCCC(=O)O [oleic acid, 9Z-Octadecenoic acid]

IC50 (recombinant CES1 [1]; [10]): 25 ± 13 µM
IC50 [2, 11]: > 100 µM
SMILES: CCCCCCCCCCCCCCCC(=O)O [palmitic acid, Hexadecanoic acid]

IC50 (recombinant CES1 [1]; [10]): > 100 µM
IC50 [2, 11]: > 100 µM
SMILES: CCCCCCCCCCCCCCCCCC(=O)O [stearic acid, Octadecanoic acid]

IC50 (recombinant CES1 [1]; [10]): 19 ± 10 µM
IC50 [2, 11]: 23 ± 3 µM
SMILES: CCCCC/C=C\C/C=C\C/C=C\CCCCC(=O)O [γ-linolenic acid, 6Z,9Z,12Z-Octadecatrienoic acid]
